# Experimental data reported in ChEMBL document CHEMBL1158940, “Antihyperlipidemic effect of flavonoids from Prunus davidiana” (1991).
# What was measured:
# Format in all cases: functional
# Parameters in all cases: scale not given: the % may be the effect or the level left
# Conditions in all cases: route intraperitoneal
# Rattus norvegicus [1] = assay: Antihyperlipidemic effect in high fat diet-induced rat assessed as decrease in serum total cholesterol level at 10 mg/kg, ip relative to control
# How it was run: (§1)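 Male JCL:Wistar rats (150 g) on commercial chow 1 week, then high-fat diet (10 g soybean oil per 100 g, casein, α-cornstarch) 6 days, pair-matched for blood triglyceride and body weight. Compound suspended in 5% EtOH/saline, ip once daily for 3 days; controls get vehicle. Sacrificed 4 h after last dose (2–3 PM); serum separated at 1000 g, 4°. Six rats per group; percent of control; Student's t-test.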
# Rattus norvegicus [2] = assay: Antihyperlipidemic effect in high fat diet-induced rat assessed as decrease in serum triglyceride level at 10 mg/kg, ip relative to control; how it was run: as §1
# Rattus norvegicus [3] = assay: Antihyperlipidemic effect in high fat diet-induced rat assessed as decrease in serum triglyceride level at 20 mg/kg, ip relative to control; how it was run: as §1
# Rattus norvegicus [4] = assay: Antihyperlipidemic effect in high fat diet-induced rat assessed as decrease in serum total cholesterol level at 20 mg/kg, ip relative to control; how it was run: as §1
SMILES,Activity (Rattus norvegicus [1]),Activity (Rattus norvegicus [2]),Activity (Rattus norvegicus [3]),Activity (Rattus norvegicus [4])
COc1ccc([C@@H]2CC(=O)c3c(O[C@@H]4O[C@H](CO)[C@@H](O)[C@H](O)[C@H]4O)cc(O)cc3O2)cc1O,88%,100%,90%,101%
Oc1cc(O)c2c(c1)O[C@H](c1ccc(O)c(O)c1)[C@@H](O)C2 [CIANIDANOL],95%,75%,73%,99%
O=C1C[C@@H](c2ccc(O)cc2)Oc2cc(O[C@@H]3O[C@H](CO)[C@@H](O)[C@H](O)[C@H]3O)cc(O)c21 [PRUNIN],102%,90%,107%,91%
